The record followed here is ChEMBL document CHEMBL1153795, “Aromatic cyclic peroxides and related keto-compounds from the Plakortis sp. component of a sponge consortium” (2009).

In brackets after ≈: the same amount, converted by molar mass. Activity calls are given as the source filed them. The calls are words filed in the database; no cut-off is given here.

In experiment [1] the test system is Candida albicans. Description: Antifungal activity against Candida albicans after 24 hrs by broth macridilution method. The format is functional, organism-based.
Experiment [2] relates to Escherichia coli. The experiment in a line: Antibacterial activity against Escherichia coli after 24 hrs by broth macridilution method. Type of experiment: functional, organism-based. The method in brief:
(§1)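 Broth macrodilution in LB medium (10 g/L Bactotryptone, 5 g/L Bactoyeast, 10 g/L NaCl, pH 7.5). Inoculum was set to 0.5 McFarland (2 × 10^8 cfu/mL) at 530 nm, then diluted 1:4000 to 50 000 cfu/mL. Tubes held eleven 2-fold dilutions (512–[…] µg/mL final) and were incubated 24 h at 37 °C. MIC90 was taken as the lowest concentration with no visible growth.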

Experiment [3] has as its system Staphylococcus aureus. The experiment in a line: Antibacterial activity against Staphylococcus aureus after 24 hrs by broth macridilution method. The format is functional. The gist of the method:
as §1

On to `CC(=O)CC(C)CCCCCCCCc1ccccc1` (stereo unspecified), for which the result in experiment [1] and in experiment [2] was inactive.

Turning to `CC(CCCCCC/C=C/c1ccccc1)C[C@@]1(C)C[C@@H](C)[C@@](C)(O)OO1` (stereo partly specified), the outcome in experiment [1] and in experiment [2] was inactive.

Take `COC(=O)C[C@]1(O)OO[C@@](C)(C/C(C)=C/C=C/Cc2ccccc2)C[C@H]1C`: the result in experiment [1] and in experiment [2] was inactive.

In experiment [3], `CC(CCCCCCCCc1ccccc1)C[C@@]1(C)C[C@@H](C)[C@@](C)(O)OO1` (stereo partly specified) displayed an MIC of 64 µg/mL (≈ 170 µM). The result in experiment [1] and in experiment [2] was inactive.

Take `CC(=O)CC(C)CCCCCC/C=C/c1ccccc1` (stereo unspecified): the result in experiment [1] and in experiment [2] was inactive.
